Calls of active or inactive are those of the source.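 Rule for the calls, unless noted: active = viability at or below 10% of carrier control in both of two separate runs; inconclusive = viability at or below 10% in only one of the two runs; inactive = the rest.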
Columns and labels:
[1] = Her2 expression decrease, cell viability multiplex – SKBR3 breast tumor cells, AlphaScreen, ATP viability, primary screen (AID 461;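 active = Her2 level under about 52% in both replicate screens, with viability over 70% of control, limit read from the data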;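 for Her2 level: lower value means less Her2 protein in the cells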;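 for viability: percent of carrier control wells set as 100% viability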); conditions: SKBR3 Her2 protein level, 18-24 h, measured here: SKBR3 viability, ATP luminescence, at 10 µM
[2] = target: Receptor tyrosine-protein kinase erbB-2 (Homo sapiens) (UniProt P04626); experiment: as above; conditions: 18-24 h, at 10 µM, stronger effect = lower value
Sequence of Receptor tyrosine-protein kinase erbB-2 (Homo sapiens) (P04626 whole entry, looked up): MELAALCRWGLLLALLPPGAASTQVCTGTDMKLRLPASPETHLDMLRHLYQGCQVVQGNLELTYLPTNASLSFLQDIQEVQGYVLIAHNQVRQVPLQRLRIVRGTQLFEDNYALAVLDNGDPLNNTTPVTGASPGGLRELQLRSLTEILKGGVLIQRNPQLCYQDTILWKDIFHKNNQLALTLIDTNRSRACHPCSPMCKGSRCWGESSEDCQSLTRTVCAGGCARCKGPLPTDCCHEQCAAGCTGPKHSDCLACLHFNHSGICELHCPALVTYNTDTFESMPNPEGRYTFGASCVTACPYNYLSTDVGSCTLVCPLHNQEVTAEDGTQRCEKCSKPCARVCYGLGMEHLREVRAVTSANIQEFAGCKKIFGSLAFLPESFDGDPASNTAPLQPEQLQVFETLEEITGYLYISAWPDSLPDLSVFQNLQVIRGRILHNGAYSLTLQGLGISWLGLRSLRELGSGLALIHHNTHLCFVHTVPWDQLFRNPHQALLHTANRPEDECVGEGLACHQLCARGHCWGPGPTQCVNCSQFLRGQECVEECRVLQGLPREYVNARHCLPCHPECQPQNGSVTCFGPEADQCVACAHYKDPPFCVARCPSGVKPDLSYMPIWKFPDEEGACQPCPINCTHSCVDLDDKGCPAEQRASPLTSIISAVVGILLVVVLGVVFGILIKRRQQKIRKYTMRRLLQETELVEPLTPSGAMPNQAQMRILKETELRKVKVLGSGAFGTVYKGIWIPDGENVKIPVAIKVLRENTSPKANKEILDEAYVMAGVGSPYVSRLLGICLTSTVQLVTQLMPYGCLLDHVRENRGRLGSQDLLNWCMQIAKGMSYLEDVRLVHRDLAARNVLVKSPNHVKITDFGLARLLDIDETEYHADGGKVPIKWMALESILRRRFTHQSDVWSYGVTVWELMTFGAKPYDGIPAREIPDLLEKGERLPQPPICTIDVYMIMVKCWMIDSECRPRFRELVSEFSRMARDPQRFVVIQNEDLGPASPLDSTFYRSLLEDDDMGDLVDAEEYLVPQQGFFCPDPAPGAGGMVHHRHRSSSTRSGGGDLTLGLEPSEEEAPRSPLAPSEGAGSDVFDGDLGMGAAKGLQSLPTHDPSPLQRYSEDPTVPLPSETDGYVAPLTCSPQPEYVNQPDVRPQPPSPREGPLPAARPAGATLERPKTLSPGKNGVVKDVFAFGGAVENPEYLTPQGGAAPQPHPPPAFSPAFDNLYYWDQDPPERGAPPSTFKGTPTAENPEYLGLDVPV

[3] = reduced viability of SK-BR-3 breast cancer cells – cell-based, 24 h, human, pilot screen (AID 572); conditions: SK-BR-3 viability, CellTiter-Glo luminescence, at 10 µM, stronger effect = lower value;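 note: compound exposure lasted between 18 and 24 h rather than exactly 24 h; 100% = carrier-treated control wells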
[4] = HUVEC growth inhibition – cell-based, human, primary screen (AID 575;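 active = viability at or below 30% in both replicate assays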;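 note: 100% = median of untreated cell wells with 0.1% DMSO on each plate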); conditions: HUVEC proliferation, CellTiter-Glo luminescence, 72 h; at 10 µM; stronger effect = lower value
Method in brief: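 Test system – primary HUVEC, no more than 12 passages · Dosing – one dose, 10 µM final, 0.1% DMSO · Times – 72 h treatment at 37 °C · Measured by – ATP-based CellTiter-Glo luminescent read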

[5] = H69AR cell proliferation blockers – human, duplicate replicates, primary screen (AID 580;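 active = viability at or under a set limit in both replicates, limit being median viability minus 3 SD, cut at about 48% in these data, passing the limit was not always enough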;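 note: 100% = mean luminescence of untreated wells and 0% = no signal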); conditions: H69AR lung tumor cells viability, ATP luminescence, 72 h; at 10 µM; stronger effect = lower value
[6] = MRP1 drug-resistance reversers in H69AR cells – cell-based, doxorubicin co-treatment, pilot screen (AID 601;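 active = viability loss from added drug above about 55%, and viability with drug at most 40%, in both replicates, limit read from the data, passing the limit was not always enough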); conditions: CellTiter-Glo, 72 h, at 10 µM; for differential viability (reversal): stronger effect = higher value
[7] = yeast transport mutant growth inhibition pilot in 384-well plates, post-Golgi transport modulator project (AID 636; in the data active = inhibition above about 31%); conditions: absorbance 615 nm, about 18 h, stronger effect = higher value
[8] = growth suppression of yeast trafficking mutant, preliminary HTS, modulators of trafficking downstream of Golgi apparatus project, 1536-format plate, OD 615 nm (AID 637; in the data active = inhibition above about 30%); conditions: yeast transport mutant growth, absorbance 615 nm, 18 h; stronger effect = higher value
[9] = H69AR cells + 2 uM doxorubicin, measured here: viability with 2 uM doxorubicin, stronger effect = lower value
[10] = H69AR cells, compound alone cytotoxicity

SMILES	viability [1]	Her2 level [2]	viability [3]	viability [4]	viability [5]	differential viability (reversal) ([6]; H69AR cells + 2 uM doxorubicin)	viability [6, 9]	viability [6, 10]	inhibition [7]	inhibition [8]
Cc1cc(C)n2cc(CSc3nnnn3C)nc2n1	84.5%	92% (inactive)	84.5% (inactive)	87.8% (inactive)	85.7% (inactive)	-0.355% (inactive)	86%	85.7%	0.51% (inactive)	6.17% (inactive)
COC(=O)c1ccc(CSc2nnc(-c3ccncc3)o2)o1	110%	69% (inactive)	110% (inactive)	87.8% (inactive)	100% (inactive)	4.48% (inactive)	95.8%	100%	-4.8% (inactive)	1.48% (inactive)
Cc1cc(C(=O)NCCN2CCN(c3cccc(Cl)c3)CC2)n(-c2ccccc2)n1	98%	91.5% (inactive)	98% (inactive)	42.3% (inactive)	23.7% (active)	-24.5% (inactive)	48.2%	23.7%	-4.8% (inactive)	-1.48% (inactive)
CCn1c(SCC(=O)N2CCOCC2)nc2c(c1=O)SC(C)C2 (stereo not given)	95%	112% (inactive)	95% (inactive)	97.3% (inactive)	88% (inactive)	6.23% (inactive)	81.7%	88%	-7.53% (inactive)	-4.92% (inactive)
Cc1cc(C)c2[nH]c(=O)c(C(c3nnnn3Cc3ccc4c(c3)OCO4)N3CCC(C)CC3)cc2c1 (stereo not given)	90%	106% (inactive)	90% (inactive)	84.4% (inactive)	86.7% (inactive)	-6.47% (inactive)	93.1%	86.7%	-4.67% (inactive)	-6.83% (inactive)
CN1CCN(c2oc(COc3ccc(-c4ccccc4)cc3)nc2C#N)CC1	83.5%	72.5% (inactive)	83.5% (inactive)	66.3% (inactive)	78.3% (inactive)	17.7% (inactive)	60.5%	78.3%	-5.6% (inactive)	0.79% (inactive)
COc1ccc(Cn2nnnc2C(c2ccccc2OC)N2CCC(C(N)=O)CC2)cc1 (stereo not given)	100%	91% (inactive)	100% (inactive)	105% (inactive)	85.4% (inactive)	1.34% (inactive)	84%	85.4%	-5.73% (inactive)	8.52% (inactive)
CCN1C(=O)/C(=C2\C=Cc3ccccc3N2CC)OC1=S	95.5%	100% (inactive)	95.5% (inactive)	85.9% (inactive)	72% (inactive)	7.3% (inactive)	64.7%	72%	-4.23% (inactive)	2.33% (inactive)
O=C(Nc1ccc(N2CCOCC2)c(F)c1)c1ccncc1	97%	99% (inactive)	97% (inactive)	114% (inactive)	96.6% (inactive)	12.5% (inactive)	84.2%	96.6%	-4.27% (inactive)	1.64% (inactive)
CC(C)(C)NC(=O)NC(=O)COc1ccccc1C#N	104%	90.5% (inactive)	104% (inactive)	108% (inactive)	106% (inactive)	25.7% (inactive)	80.7%	106%	-6.49% (inactive)	-2.38% (inactive)
c1cncc(-c2nnc(-c3ccco3)o2)c1	106%	114% (inactive)	106% (inactive)	86.3% (inactive)	105% (inactive)	16% (inactive)	89%	105%	-4.93% (inactive)	-7.58% (inactive)
O=C(NC1CCS(=O)(=O)C1)N1CCCCC1 (stereo not given)	102%	79.5% (inactive)	102% (inactive)	103% (inactive)	89.6% (inactive)	1.27% (inactive)	88.3%	89.6%	-5.92% (inactive)	-2% (inactive)
CN(C)CCCN1C(=O)c2oc3ccccc3c(=O)c2C1c1cccs1 (stereo not given)	110%	93.5% (inactive)	110% (inactive)	99% (inactive)	86.1% (inactive)	5.31% (inactive)	80.8%	86.1%	-1.95% (inactive)	1.67% (inactive)
COC(=O)c1cc(NC(=O)C2CC=CCC2C(=O)O)cc(C(=O)OC)c1 (stereo not given)	97.5%	86.5% (inactive)	97.5% (inactive)	104% (inactive)	109% (inactive)	15.8% (inactive)	92.7%	109%	-4.8% (inactive)	-1.94% (inactive)
CCOc1cc(S(=O)(=O)NCc2ccccn2)c(C)cc1C	92.5%	84.5% (inactive)	92.5% (inactive)	96.8% (inactive)	100% (inactive)	6.28% (inactive)	94.1%	100%	-5.53% (inactive)	-4.76% (inactive)
CC(C)Cc1nc(S(=O)(=O)c2ccc(Cl)cc2)c(N2CCOCC2)o1	128%	94.5% (inactive)	128% (inactive)	87.8% (inactive)	90.7% (inactive)	0.63% (inactive)	90.1%	90.7%	-5.06% (inactive)	1.75% (inactive)

SMILES	viability [1]	Her2 level [2]	viability [3]	viability [4]	viability [5]	differential viability (reversal) ([6]; H69AR cells + 2 uM doxorubicin)	viability [6, 9]	viability [6, 10]	inhibition [7]	inhibition [8]
COc1cc(NC(=O)Cc2cccs2)ccc1-n1cnnn1	97%	95.5% (inactive)	97% (inactive)	97% (inactive)	102% (inactive)	7.88% (inactive)	94.4%	102%	-6.13% (inactive)	1.29% (inactive)
COc1ccc(-c2nc(C#N)c(NCCCN(C)C)o2)cc1OC	95%	111% (inactive)	95% (inactive)	102% (inactive)	96.2% (inactive)	3.08% (inactive)	93.1%	96.2%	-0.26% (inactive)	-5% (inactive)
O=C(CN1C(=O)c2ccccc2C1=O)NCC1COc2ccccc2O1 (stereo not given)	98%	110% (inactive)	98% (inactive)	95.1% (inactive)	102% (inactive)	5.31% (inactive)	97.1%	102%	2.11% (inactive)	12.5% (inactive)
CCCOc1ccccc1NC(=O)c1c(-c2ccccc2)noc1C	84.5%	92% (inactive)	84.5% (inactive)	79.7% (inactive)	89% (inactive)	7.04% (inactive)	82%	89%	1.67% (inactive)	5% (inactive)
COc1ccccc1CN1CCCC(C(=O)N(C)Cc2ccccc2)C1 (stereo not given)	70%	116% (inactive)	70% (inactive)	99.1% (inactive)	81.1% (inactive)	3.71% (inactive)	77.4%	81.1%	-0.77% (inactive)	5% (inactive)
CCC(=O)Nc1ccc(Cl)c(NC(=O)C(C)C)c1	97%	80% (inactive)	97% (inactive)	87.9% (inactive)	111% (inactive)	7.54% (inactive)	103%	111%	-7.97% (inactive)	6.07% (inactive)
CCCc1nn(CCc2ccccn2)c(N)c1CC	114%	91% (inactive)	114% (inactive)	89.4% (inactive)	96.5% (inactive)	3.08% (inactive)	93.5%	96.5%	-6% (inactive)	0.66% (inactive)
CC1N=C2c3ccccc3N=C(SCc3cc(=O)n4cc(Cl)ccc4n3)N2C1=O (stereo not given)	78.5%	92.5% (inactive)	78.5% (inactive)	79.4% (inactive)	76.1% (inactive)	-9.46% (inactive)	85.6%	76.1%	-4.87% (inactive)	-0.48% (inactive)
CCC(C(=O)NC1CCCC1)N(Cc1ccco1)C(=O)Cn1nnc(-c2ccc(C)cc2)n1 (stereo not given)	97.5%	97% (inactive)	97.5% (inactive)	106% (inactive)	92.3% (inactive)	-1.87% (inactive)	94.2%	92.3%	-3.33% (inactive)	-3.44% (inactive)
Cc1nn(-c2ccccc2)c(C)c1/C=N/O	106%	104% (inactive)	106% (inactive)	100% (inactive)	96.5% (inactive)	11.4% (inactive)	85.1%	96.5%	-4.73% (inactive)	3.93% (inactive)
CN(C)C(CN1C(=O)C2CC=CCC2C1=O)c1cn(C)c2ccccc12 (stereo not given)	104%	85.5% (inactive)	104% (inactive)	89.9% (inactive)	95.4% (inactive)	6.72% (inactive)	88.7%	95.4%	-6.71% (inactive)	-1.59% (inactive)
CCOC(=O)c1ccc(S(=O)(=O)Nc2cc(C(C)(C)C)no2)cc1	92%	97% (inactive)	92% (inactive)	112% (inactive)	101% (inactive)	-2.06% (inactive)	103%	101%	-3.25% (inactive)	-3.81% (inactive)
COc1ccc(OCc2nc(N)nc(Nc3cccc(C)c3C)n2)cc1	98.5%	120% (inactive)	98.5% (inactive)	111% (inactive)	103% (inactive)	7.49% (inactive)	96%	103%	-4.55% (inactive)	-6% (inactive)
C/C(N)=C(/C#N)C(=O)CSc1nnc(Nc2c(C)cccc2C)s1	108%	79.5% (inactive)	108% (inactive)	93.7% (inactive)	103% (inactive)	28.5% (inactive)	74.6%	103%	-2.84% (inactive)	3.02% (inactive)
CCOC(=O)Nc1sc(=S)n(C)c1C	92.5%	96% (inactive)	92.5% (inactive)	104% (inactive)	98% (inactive)	3.1% (inactive)	94.9%	98%	-3.95% (inactive)	0.16% (inactive)
